Assays:
[1] = target: VHR (Homo sapiens, UniProt P51452); assay: PTP-catalyzed pNPP hydrolysis, VHR; assay type: biochemical
How it was run: (§1)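 pNPP hydrolysis was run at 25 °C in 50 mM 3,3-dimethylglutarate, pH 7.0, 1 mM EDTA, ionic strength 0.15 M (NaCl). pNPP was fixed at each enzyme's experimentally determined Km, and reactions were started with enzyme. They were quenched with NaOH and corrected with no-enzyme controls. p-Nitrophenol was read at 405 nm. IC50 was fitted from AI/A0 = IC50/(IC50+[I]).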

[2] = target: T1, CD45 (Homo sapiens, UniProt P08575); assay: PTP-catalyzed pNPP hydrolysis, CD45; assay type: biochemical
T1 sequence (P08575 26-1306): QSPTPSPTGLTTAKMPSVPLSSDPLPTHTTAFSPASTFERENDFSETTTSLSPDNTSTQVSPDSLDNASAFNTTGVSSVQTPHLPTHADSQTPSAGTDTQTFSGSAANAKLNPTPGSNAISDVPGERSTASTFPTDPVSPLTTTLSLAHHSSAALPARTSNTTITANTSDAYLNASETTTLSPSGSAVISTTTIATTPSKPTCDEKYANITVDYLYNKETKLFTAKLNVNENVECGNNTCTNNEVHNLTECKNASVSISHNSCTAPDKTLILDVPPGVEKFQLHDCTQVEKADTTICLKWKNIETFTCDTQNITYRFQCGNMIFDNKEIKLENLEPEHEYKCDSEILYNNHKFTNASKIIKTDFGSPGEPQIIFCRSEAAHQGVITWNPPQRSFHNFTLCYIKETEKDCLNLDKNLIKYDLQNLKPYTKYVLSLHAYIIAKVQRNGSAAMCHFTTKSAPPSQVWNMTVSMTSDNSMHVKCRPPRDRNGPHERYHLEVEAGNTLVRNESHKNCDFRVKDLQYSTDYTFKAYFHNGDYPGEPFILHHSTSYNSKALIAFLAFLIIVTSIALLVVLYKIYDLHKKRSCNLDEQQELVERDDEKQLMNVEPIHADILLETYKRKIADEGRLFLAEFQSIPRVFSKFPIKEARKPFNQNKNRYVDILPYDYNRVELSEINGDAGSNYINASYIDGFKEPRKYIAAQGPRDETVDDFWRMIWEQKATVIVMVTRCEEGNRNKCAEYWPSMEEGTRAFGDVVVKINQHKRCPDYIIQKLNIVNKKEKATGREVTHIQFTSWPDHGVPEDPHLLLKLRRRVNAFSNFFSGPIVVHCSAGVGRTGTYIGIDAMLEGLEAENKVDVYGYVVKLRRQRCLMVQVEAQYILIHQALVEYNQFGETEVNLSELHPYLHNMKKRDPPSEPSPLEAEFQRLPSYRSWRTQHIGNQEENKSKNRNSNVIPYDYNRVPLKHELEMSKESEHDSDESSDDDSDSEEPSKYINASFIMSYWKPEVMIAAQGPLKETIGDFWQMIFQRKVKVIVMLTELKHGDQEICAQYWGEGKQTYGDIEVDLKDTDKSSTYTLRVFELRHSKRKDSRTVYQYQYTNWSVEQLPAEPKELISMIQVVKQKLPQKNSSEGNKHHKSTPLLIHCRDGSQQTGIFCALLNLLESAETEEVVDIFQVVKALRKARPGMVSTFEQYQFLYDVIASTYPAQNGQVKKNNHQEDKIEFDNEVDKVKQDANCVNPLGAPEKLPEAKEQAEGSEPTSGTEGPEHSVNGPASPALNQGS
How it was run: as §1

[3] = test system: PP1; settings: biochemical assays; cited from earlier work
[4] = target: T2, SHP2 (Homo sapiens, UniProt Q06124); assay: PTP-catalyzed pNPP hydrolysis, SHP2; assay type: biochemical
T2 sequence (Q06124 262-528): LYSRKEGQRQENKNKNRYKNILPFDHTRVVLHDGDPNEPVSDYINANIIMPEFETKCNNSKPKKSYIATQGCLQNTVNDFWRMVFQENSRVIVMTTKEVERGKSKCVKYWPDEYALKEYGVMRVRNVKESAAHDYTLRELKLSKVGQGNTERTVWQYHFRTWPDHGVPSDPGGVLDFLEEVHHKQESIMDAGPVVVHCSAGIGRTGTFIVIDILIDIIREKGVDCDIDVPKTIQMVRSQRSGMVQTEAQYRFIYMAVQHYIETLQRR
How it was run: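 The SHP2 catalytic domain (residues 262–528) hydrolysed pNPP at 25 °C, pH 7.0 (50 mM 3,3-dimethylglutarate, 1 mM EDTA, ionic strength 0.15 M). Single-point screening used 10 µM final test compound. IC50 was measured at pNPP = Km by A405 after NaOH quench, fitted to AI/A0 = IC50/(IC50+[I]). For Ki and mode, initial rates at inhibitor 0–3 Ki and pNPP 0.2–5× apparent Km were fitted to kinetic equations.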

[5] = target: T3, HePTP (Homo sapiens, UniProt P35236); assay: PTP-catalyzed pNPP hydrolysis, HePTP; assay type: biochemical
T3 sequence (P35236 1-360): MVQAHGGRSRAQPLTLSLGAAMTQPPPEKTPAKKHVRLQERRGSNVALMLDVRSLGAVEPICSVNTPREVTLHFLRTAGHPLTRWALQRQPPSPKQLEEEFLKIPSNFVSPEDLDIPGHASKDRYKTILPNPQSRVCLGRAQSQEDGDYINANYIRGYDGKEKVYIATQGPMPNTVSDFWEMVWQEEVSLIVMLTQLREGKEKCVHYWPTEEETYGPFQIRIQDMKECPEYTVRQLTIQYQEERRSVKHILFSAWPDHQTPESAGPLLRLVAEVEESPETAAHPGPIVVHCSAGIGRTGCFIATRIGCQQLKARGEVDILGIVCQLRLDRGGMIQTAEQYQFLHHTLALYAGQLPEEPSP
How it was run: as §1

[6] = test system: Jurkat T cells; assay: TCR-mediated tyrosine phosphorylation in Jurkat T cells; assay type: cell-based; settings: 2 h pretreatment (2 µM; TTN 2–4 µM), 10 µg/mL anti-CD3
[7] = target: PTPα (Homo sapiens, UniProt P18433); assay: PTP-catalyzed pNPP hydrolysis, PTPα; assay type: biochemical
How it was run: as §1

VHR, sequence (P51452 whole entry, species assumed): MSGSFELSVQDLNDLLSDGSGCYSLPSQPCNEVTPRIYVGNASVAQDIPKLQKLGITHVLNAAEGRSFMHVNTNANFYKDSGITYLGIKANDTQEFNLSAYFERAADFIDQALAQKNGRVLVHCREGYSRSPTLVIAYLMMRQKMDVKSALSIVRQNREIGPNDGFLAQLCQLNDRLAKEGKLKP
PTPα, sequence (P18433 20-802): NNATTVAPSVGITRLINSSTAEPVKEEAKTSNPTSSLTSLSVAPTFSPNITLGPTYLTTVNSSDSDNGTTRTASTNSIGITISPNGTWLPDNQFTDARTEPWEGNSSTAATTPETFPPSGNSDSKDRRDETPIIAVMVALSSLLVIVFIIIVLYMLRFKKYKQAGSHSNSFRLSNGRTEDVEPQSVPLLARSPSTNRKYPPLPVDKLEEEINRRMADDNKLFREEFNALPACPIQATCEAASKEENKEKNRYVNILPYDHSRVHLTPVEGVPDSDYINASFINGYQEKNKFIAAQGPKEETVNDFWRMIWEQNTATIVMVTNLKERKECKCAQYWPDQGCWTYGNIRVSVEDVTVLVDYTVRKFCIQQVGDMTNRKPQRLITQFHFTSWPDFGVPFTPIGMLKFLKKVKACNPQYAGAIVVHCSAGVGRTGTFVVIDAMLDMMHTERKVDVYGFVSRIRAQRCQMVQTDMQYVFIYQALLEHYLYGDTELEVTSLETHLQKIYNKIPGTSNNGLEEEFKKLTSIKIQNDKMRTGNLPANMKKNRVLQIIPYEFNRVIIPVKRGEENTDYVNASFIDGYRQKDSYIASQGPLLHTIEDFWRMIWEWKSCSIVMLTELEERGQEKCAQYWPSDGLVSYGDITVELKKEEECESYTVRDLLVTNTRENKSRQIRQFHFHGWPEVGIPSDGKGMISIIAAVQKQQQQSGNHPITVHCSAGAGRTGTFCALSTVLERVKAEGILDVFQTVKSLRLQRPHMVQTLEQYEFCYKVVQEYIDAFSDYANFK

Compound: C=C/C(=C/C(=O)C[C@H](C)C[C@@H](C)CC[C@H](O)[C@H](C)C(=O)C[C@@H](O)[C@H](C)[C@@H](C)OC(=O)C[C@@H](O)C1=C(C)C(=O)OC1=O)CC [TTN, tautomycetin]
- IC50 [1]: > 50 µM
- IC50 [2]: > 50 µM
- inhibition of PP1 [3]: low nM range
- IC50 [4]: 2.9 ± 0.2 µM
- Ki [4]: 1.6 ± 0.1 µM
- reduction of SHP2 activity ([4]; 10 µM compound, pNPP, pH 7, 25 °C): 80–90%
- preference for SHP2 over all PTPs examined ([4]; from IC50 values): ≥ 5 fold
- mode of SHP2 inhibition ([4]; pNPP hydrolysis, 25 °C, pH 7.0): competitive inhibitors
- IC50 [5]: > 50 µM
- effect on TCR-mediated tyrosine phosphorylation [6]: efficiently attenuated
- IC50 [7]: > 50 µM

Reference: PMC3034256 (Chemistry & biology, 2011)
